Screening data: PubChem, several laboratories
Platelet DG rel – inhibitors of platelet dense granule secretion, primary screen, cell-based, MLPCN, human platelets. human platelet-rich plasma, SFLLRN dense granule ATP release, luminescence. inhibition, %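 (compounds screened at 7.5 µM in platelet-rich plasma)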. 0.22% of 300,000 active;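 active means mean replicate score, as percent of positive control, at or above 50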
hK5 inh – human KLK5 protease inhibitors, primary screen, biochemical, 1536-well; 0.59% of 210,000 active; Kallikrein-5 (Homo sapiens), Q9Y337; recombinant hK5, fluorogenic AMC substrate cleavage; inhibition, % at 5 µM; AID 873, 2007;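 active means inhibition of 40% or more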
FXIa inh – human FXIa protease inhibitors, primary screen, biochemical, 1536-well | purified FXIa, Boc-Glu-Ala-Arg-AMC fluorogenic substrate | Coagulation factor XI (Homo sapiens), P03951 | 0.14% of 220,000 active | inhibition, % at 5 µM;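 active means inhibition of at least 40%; inactive means inhibition below 40%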;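 further: fluorescence of freed AMC excited at 355 nm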
FXIIa inh – human FXIIa protease inhibitors, primary screen, biochemical, 1536-well | AID 800, 2007 | purified FXIIa, Boc-QGR-AMC fluorogenic substrate, 2 h | inhibition, % at 5 µM | 0.3% of 220,000 active | Coagulation factor XII (Homo sapiens), P00748; in the data active means inhibition above about 40%
Target sequence (P00748 20-372 limits assumed): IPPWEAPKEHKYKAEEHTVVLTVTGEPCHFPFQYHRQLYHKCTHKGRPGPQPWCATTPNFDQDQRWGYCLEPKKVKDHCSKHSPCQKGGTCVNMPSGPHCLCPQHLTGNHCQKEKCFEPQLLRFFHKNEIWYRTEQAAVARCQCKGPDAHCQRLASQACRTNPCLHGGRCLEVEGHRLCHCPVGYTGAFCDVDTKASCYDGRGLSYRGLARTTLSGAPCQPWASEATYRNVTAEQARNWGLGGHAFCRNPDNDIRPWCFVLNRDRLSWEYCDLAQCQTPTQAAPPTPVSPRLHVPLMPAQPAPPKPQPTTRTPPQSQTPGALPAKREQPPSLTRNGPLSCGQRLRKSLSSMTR
Target sequence (P00748 373-615 limits assumed): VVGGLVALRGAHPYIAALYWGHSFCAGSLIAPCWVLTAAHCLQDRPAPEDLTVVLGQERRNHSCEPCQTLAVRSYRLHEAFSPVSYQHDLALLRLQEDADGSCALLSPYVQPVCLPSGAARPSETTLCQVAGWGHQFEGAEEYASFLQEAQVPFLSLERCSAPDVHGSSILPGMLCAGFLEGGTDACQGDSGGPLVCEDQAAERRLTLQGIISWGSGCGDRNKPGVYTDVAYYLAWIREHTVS
Wee1 stabilizer – Wee1 degradation inhibitors, primary screen, cell-based, HeLa, Wee1K328M-luciferase, luminescence | HeLa Luc-Wee1K328M stability; 100% = proteasome inhibitor MG132 effect | reporter increase, % at 5 µM | 1.2% of 220,000 active;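 active means activation above the mean of all tested compounds plus 3 SD, set per screening run, cut at about 8.8% in these data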;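 further: cells exposed to compound for 20 h before luminescence read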
Thrombin inh – human alpha-thrombin inhibitors, primary screen, counter-screen for coagulation protease inhibitor project, biochemical, 1536-well, fluorogenic AMC substrate; Prothrombin (Homo sapiens), P00734; Boc-VPR-AMC fluorogenic substrate cleavage; inhibition, % at 5 µM; 0.26% of 220,000 active; AID 1046, 2008;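 active means inhibition at or above 40%; inactive means inhibition below 40%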
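System: Human alpha-thrombin protein | Medium: pH 7.5 Tris (50 mM) with NaCl 150 mM, Tween 20 0.05% | Times: Enzyme reaction carried out at room temperature | Detection: AMC fluorescence, 355/460 nm | Evaluation: Percent inhibition scaled between no-compound controls and no-enzyme blanks | Benchmarks: Enzyme without compound as high, wells lacking enzyme as low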
Each line names hits and unclear results; the compound was inactive in the other large screens. Sampled rows, rich in hits. Any-hit rate of the full collection: about 1.8%.

CCOC(=O)c1c(CSc2ccccc2)n(C)c2cc(Br)c(OC)c(O)c12	none (no result: hK5 inh, FXIa inh, FXIIa inh, Wee1 stabilizer, Thrombin inh)
C/C=C/C(=O)OCC(=O)Nc1nc2ccc(C)cc2s1	none
C=CCn1c(SCC(=O)c2[nH]c(C)c(C(=O)OCC)c2C)nc2scc(-c3ccc(OC)c(OC)c3)c2c1=O	Wee1 stabilizer 9.4
CC(C)c1ccccc1NS(=O)(=O)N(C)C	none
O=C(NC1CCCCC1)C1CCN(C(=O)c2ccc(Cl)cc2)CC1	none (no result: hK5 inh, FXIa inh, FXIIa inh, Wee1 stabilizer, Thrombin inh)
O=C(NNC1=NCCN1Cc1ccccc1)c1cccc(C(F)(F)F)c1	Wee1 stabilizer 10.5
Cc1cc(F)ccc1S(=O)(=O)Nc1ccccc1C(=O)NCc1ccccn1	hK5 inh 49.9
Clc1ccc(/C=C/c2nc3ccccc3[nH]2)c(Cl)c1	Platelet DG rel 60
O=C(N/N=C/c1cccc2ccccc12)c1ccccc1Cl	none (no result: hK5 inh, FXIa inh, FXIIa inh, Wee1 stabilizer, Thrombin inh)
CCOC(=O)/C(=N\Nc1ccccc1Cl)N(C)C1CCCCC1	none
C/C(=N\NC(=O)c1ccoc1C)c1ccc(Cl)s1	none (no result: hK5 inh, FXIa inh, FXIIa inh, Wee1 stabilizer, Thrombin inh)
CN(C)c1ccc(/C=N/Nc2nncc3ccccc23)cc1	Platelet DG rel 54 (no result: hK5 inh, FXIa inh, FXIIa inh, Wee1 stabilizer, Thrombin inh)
O=c1c2ccccc2nc(SCc2ccncc2)n1CC1CCCO1 (stereo not drawn)	none
CCOc1ccc(NC(=S)N=Nc2c(O)[nH]c3ccccc23)cc1	none
CC(C)[C@@H](CO)NC(=O)c1ccc2c3n(nc2c1)-c1ccccc1CO3	Platelet DG rel 74.7 (no result: Wee1 stabilizer)
CC(=O)CC(=O)Nc1nc(C)cc(C)n1	none
Cn1c(SCc2ccccn2)nc2c1c(=O)[nH]c(=O)n2C	none (no result: Platelet DG rel)
COc1cccc(C2CC(c3ccc(Br)cc3)=NN2C(=O)c2ccncc2)c1OC (stereo not drawn)	Wee1 stabilizer 9.0
O=C(COC(=O)c1ccccc1O)Nc1cc([N+](=O)[O-])ccc1Cl	none
CCc1ccc2oc(=O)cc(CN3CCN(c4ccc(F)cc4)CC3)c2c1	Wee1 stabilizer 11
O=C(OCc1nnc(-c2ccc(Cl)cc2)o1)C12CC3CC(CC(O)(C3)C1)C2	Wee1 stabilizer 9.8
O=C1CC(NNc2nc3ccccc3s2)C(=O)N1c1ccccc1 (stereo not drawn)	none
CC(C)CCN1CCN(Cc2cccn2-c2nccs2)CC1CCO (stereo not drawn)	none
CC(C)c1nc(SCC(=O)Nc2cccc(S(N)(=O)=O)c2)n[nH]1	Wee1 stabilizer 10
COc1ccccc1CNC(=O)c1cn(C)c2ccc(S(=O)(=O)N3CCCC3)cc2c1=O	Thrombin inh 45
CN(/C=C/c1c([N+](=O)[O-])c(=O)n(C)c(=O)n1C)c1ccccc1	Wee1 stabilizer 9.4
O=C(Nc1nc2ccc(S(=O)(=O)N3CCCC3)cc2s1)C1CCCCC1	Wee1 stabilizer 11
CC(=O)Nc1nc(COc2ccccc2)cs1	none
COCc1nnc(NC(=O)CCc2ccc(OC)cc2)s1	none (no result: hK5 inh, FXIa inh, FXIIa inh, Wee1 stabilizer, Thrombin inh)
CSc1nnc(-c2cccc(NC(=O)c3ccccc3)c2)n1C	Wee1 stabilizer 9.4
COc1ccc(OCC(O)CNCCOc2ccccc2OC)c(C(C)(C)C)c1 (stereo not drawn)	none (no result: hK5 inh, FXIa inh, FXIIa inh, Wee1 stabilizer, Thrombin inh)
C/C=C/c1cc(CN2CCN(c3ccc(OC)cc3)CC2)c(O)c(OC)c1	none
CC1(C)CC(=O)C=C(NNC(=O)c2ccccc2O)C1	FXIIa inh 60.5
O=C(c1nc2ccccc2s1)N1CCSCC1	none
O=C(COc1ccc([N+](=O)[O-])cc1)Nc1ccccc1N1CCCC1	none (no result: hK5 inh)
CC(C)(C)c1nnc2sc(SCC(=O)N3CCCc4ccccc43)nn2c1=O	none
CCCN1CCC(NCc2cn(C)nc2-c2ccc(Oc3ccccc3)cc2)CC1	hK5 inh 45.0
COc1ccccc1NC(=O)c1sc2ncn(Cc3cccc(C)c3)c(=O)c2c1C	hK5 inh 44, Thrombin inh 100
O=C(Nc1cccc([N+](=O)[O-])c1)c1ccc2c(c1)C(=O)N(c1ccccn1)C2=O	none (no result: hK5 inh, FXIa inh, FXIIa inh, Wee1 stabilizer, Thrombin inh)
CC(/C=C/C=C/c1ccccc1)=N\NC(=O)c1cccnc1	none
CN1CCN(c2ccc(S(=O)(=O)N3CCCCC3)cn2)CC1	none
COc1cc(-c2nc(N)n[nH]2)cc(OC)c1OC	Wee1 stabilizer 9.6
CC(=O)OCC(=O)[C@@]12OC(C)(C)O[C@@H]1CC1C3C[C@H](F)C4=CC(=O)C=CC4(C)[C@@]3(F)C(O)CC12C (stereo partly drawn)	none (no result: hK5 inh, FXIa inh, FXIIa inh, Wee1 stabilizer, Thrombin inh)
CCOC(=O)C1(Cc2cccc(F)c2)CCN(CC(O)CO)CC1 (stereo not drawn)	Wee1 stabilizer 10.3
CNc1ncc(C(=O)c2ccc(Cl)cc2)s1	Wee1 stabilizer 9.6
CCOC(=O)c1sc2nc(-c3cccnc3)ccc2c1N	Wee1 stabilizer 9.3
CN(C)S(=O)(=O)Oc1ccsc1C(=O)Nc1ccc(Br)cc1	none
Cc1cc(C)cc(N(CC(=O)NC2CCCC2)C(=O)C2(C)CC(=O)N=C3C=CC=CN32)c1 (stereo not drawn)	Wee1 stabilizer 10.6
CC1CCN(c2nc3ccccc3nc2C(C#N)C(=O)OC2CCCCC2)CC1 (stereo not drawn)	Wee1 stabilizer 11.9
C=CCNC(=S)N1CCN(Cc2ccccc2)CC1	none
CCCCN(Cc1cccs1)S(=O)(=O)c1ccc(-c2ccc(=O)[nH]n2)s1	none (no result: hK5 inh, FXIa inh, FXIIa inh, Wee1 stabilizer, Thrombin inh)
CN(C)S(=O)(=O)Oc1ccsc1C(=O)Nc1ccc(Cl)c(Cl)c1	FXIIa inh 42.0
COc1ccc(-c2csc3ncnc(N4CCN(S(=O)(=O)c5ccc(C(C)=O)cc5)CC4)c23)cc1	none (no result: hK5 inh, FXIa inh, FXIIa inh, Wee1 stabilizer, Thrombin inh)
COc1ccc(-c2nc(SC)n(C(=O)c3ccco3)n2)cc1	Thrombin inh 80.3
COc1ccc(OC(=O)c2cnn(-c3ccccc3)c2C)cc1	none
Cc1ccc(S(=O)(=O)NC2CC(C)(C)NC(C)(C)C2)c(C)c1C	none (no result: hK5 inh, FXIa inh, FXIIa inh, Wee1 stabilizer, Thrombin inh)
COc1cc(C2C(N3C(=O)c4ccccc4C3=O)C(=O)N2c2cccc(C)c2)cc(OC)c1OC (stereo not drawn)	none (no result: Platelet DG rel)
C=CCn1c(SCC(=O)Nc2nc(C)cs2)nnc1C(NC(=O)c1ccccc1)C(C)C (stereo not drawn)	hK5 inh 51.1
COc1cc(NC2=CC(=O)CC(C)(C)C2)cc(OC)c1	none
N#CC(C(=O)OC1CCCCC1)c1nc2ccccc2nc1N1CCCCC1 (stereo not drawn)	none
Cn1nnnc1SCc1ccc(CSc2nnnn2C)cc1	none (no result: FXIIa inh)
O=C(c1ccc(S(=O)(=O)N2CCCCC2)cc1)c1nnc(-c2ccc(Cl)cc2)o1	hK5 inh 45.8
Oc1cccc(NC(=S)N=Nc2c(O)[nH]c3ccccc23)c1	hK5 inh 78.4
CSCC(C)N1CCC(N2CCC(C(=O)NCc3ccccn3)CC2)CC1 (stereo not drawn)	none (no result: hK5 inh, FXIa inh, FXIIa inh, Wee1 stabilizer, Thrombin inh)
CCOC(=O)N1CCN(Cc2nc3c(c(=O)n(C)c(=O)n3C)n2Cc2cccc3ccccc23)CC1	Platelet DG rel 73 (no result: hK5 inh, FXIa inh, FXIIa inh, Wee1 stabilizer, Thrombin inh)
